Test results from ChEMBL document CHEMBL1177802, “Novel semicarbazones based 2,5-disubstituted-1,3,4-oxadiazoles: one more step towards establishing four binding site pharmacophoric model hypothesis for anticonvulsant activity” (Bioorg Med Chem Lett, 2010).
Calls of active or inactive are those of the source.

How the values were obtained:
[1] = test system: Rattus norvegicus; experiment: Anticonvulsant activity against subcutaneous strychnine-induced seizures in ip dosed Wistar rat assessed as minimum effective dose after 4 hrs; format: functional; conditions: read-out: MED
How it was run: (§1)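 Rats; subcutaneous strychnine-induced seizure model with compounds given intraperitoneally at 30, 100 and 300 mg/kg. Activity is checked at 0.5 h and 4.0 h and recorded as the minimal dose active in at least half of the animals. Absence of activity is judged at the 300 mg/kg maximum.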

[2] = test system: Rattus norvegicus; experiment: Anticonvulsant activity against maximal electroshock-induced seizures in Wistar rat at 30 mg/kg, po after 2 hrs; format: functional, organism-based; design: dose 30 mg/kg
How it was run: (§2)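 Rats dosed orally at 30 mg/kg; maximal electroshock protection scored at 0.25, 0.5, 1, 2 and 4 h. Result is given as the number of protected rats out of four.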

[3] = test system: Mus musculus; experiment: Neurotoxicity in ip dosed Swiss albino mouse assessed as minimum dose required to cause toxicity after 0.5 hrs; format: organism-based; conditions: in vivo
How it was run: (§3)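 Acute neurotoxicity by rotorod test in mice given 30, 100 and 300 mg/kg ip, assessed 0.5 and 4.0 h after dosing. Reported as the minimal dose producing the effect in half or more of the animals. Absence of activity is judged at the 300 mg/kg maximum.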

[4] = test system: Mus musculus; experiment: Anticonvulsant activity against subcutaneous pentylenetetrazole-induced seizures in Swiss albino mouse at 300 mg/kg, ip after 0.5 hrs; format: functional, organism-based; design: dose 300 mg/kg
How it was run: (§4)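 Mice; subcutaneous pentylenetetrazole seizure screen after ip dosing at 30, 100 and 300 mg/kg, read 0.5 and 4.0 h post-dose. Scored as the lowest dose protecting at least half of the animals. Absence of activity is judged at the 300 mg/kg maximum.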

[5] = test system: Rattus norvegicus; experiment: Anticonvulsant activity against maximal electroshock-induced seizures in Wistar rat at 30 mg/kg, po after 0.25 hrs; format: functional, organism-based; design: dose 30 mg/kg; how it was run: as §2
[6] = test system: Rattus norvegicus; experiment: Neurotoxicity in Wistar rat at 30 mg/kg, po after 0.5 hrs; format: toxicity, organism-based; design: dose 30 mg/kg, route oral; conditions: in vivo
How it was run: (§5)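 Oral dosing in rats at 30 mg/kg, neurotoxicity (rotorod) scored at 0.25, 0.5, 1, 2 and 4 h post-administration. Counts are out of four rats per time point.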

[7] = test system: Mus musculus; experiment: Anticonvulsant activity against maximal electroshock-induced seizures in ip dosed Swiss albino mouse assessed as minimum effective dose after 0.5 hrs; format: functional; conditions: read-out: MED
How it was run: (§6)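 Mice; compounds given ip at 30, 100 and 300 mg/kg and tested in the maximal electroshock seizure model at 0.5 and 4.0 h after dosing. Read-out is the minimal dose giving protection in half or more of the animals. Absence of activity is judged at the 300 mg/kg maximum.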

[8] = test system: Rattus norvegicus; experiment: Increase in GABA level in Wistar rat midbrain assessed per mg of tissue at 100 mg/kg, ip after 2 hrs; format: functional; conditions: route intraperitoneal
How it was run: (§7)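 Rats given 100 mg/kg ip and killed by decapitation 2 h later. Midbrain, medulla oblongata and cerebellum are placed separately in ice-cold 80% ethanol and processed for GABA, expressed per 100 mg tissue. Reference drug clobazam is given at 30 mg/kg ip. Values are mean ± SEM of six rats.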

[9] = test system: Rattus norvegicus; experiment: Increase in GABA level in Wistar rat cerebellum assessed per mg of tissue at 100 mg/kg, ip after 2 hrs; format: functional; conditions: route intraperitoneal; how it was run: as §7
[10] = test system: Mus musculus; experiment: Neurotoxicity in ip dosed Swiss albino mouse assessed as minimum dose required to cause toxicity after 4 hrs; format: organism-based; conditions: in vivo; how it was run: as §3
[11] = test system: Rattus norvegicus; experiment: Neurotoxicity in Wistar rat at 30 mg/kg, po after 1 hr; format: toxicity, organism-based; design: dose 30 mg/kg, route oral; conditions: in vivo; how it was run: as §5
[12] = test system: Mus musculus; experiment: Anticonvulsant activity against subcutaneous pentylenetetrazole-induced seizures in Swiss albino mouse at 300 mg/kg, ip after 4 hrs; format: functional, organism-based; design: dose 300 mg/kg; how it was run: as §4
[13] = test system: Rattus norvegicus; experiment: Increase in GABA level in Wistar rat medulla oblangata assessed per mg of tissue at 100 mg/kg, ip after 2 hrs; format: functional, Medulla oblongata; conditions: route intraperitoneal; how it was run: as §7
[14] = test system: Rattus norvegicus; experiment: Neurotoxicity in Wistar rat at 30 mg/kg, po after 2 hrs; format: toxicity, organism-based; design: dose 30 mg/kg, route oral; conditions: in vivo; how it was run: as §5
[15] = test system: Rattus norvegicus; experiment: Neurotoxicity in Wistar rat at 30 mg/kg, po after 0.25 hrs; format: toxicity, organism-based; design: dose 30 mg/kg, route oral; conditions: in vivo; how it was run: as §5
[16] = test system: Rattus norvegicus; experiment: Anticonvulsant activity against maximal electroshock-induced seizures in Wistar rat at 30 mg/kg, po after 0.5 hrs; format: functional, organism-based; design: dose 30 mg/kg; how it was run: as §2
[17] = test system: Mus musculus; experiment: Anticonvulsant activity against maximal electroshock-induced seizures in ip dosed Swiss albino mouse assessed as minimum effective dose after 4 hrs; format: functional; conditions: read-out: MED; how it was run: as §6
[18] = test system: Rattus norvegicus; experiment: Anticonvulsant activity against subcutaneous strychnine-induced seizures in ip dosed Wistar rat assessed as minimum effective dose after 0.5 hrs; format: functional; conditions: read-out: MED
How it was run: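 Rats given 30, 100 or 300 mg/kg ip and challenged with subcutaneous strychnine. Protection was read at 0.5 and 4.0 h after dosing. The value is the minimal dose that gave activity in half or more of the animals; no activity at 300 mg/kg was the highest-dose cut-off.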

[19] = test system: Rattus norvegicus; experiment: Anticonvulsant activity against maximal electroshock-induced seizures in Wistar rat at 30 mg/kg, po after 1 hr; format: functional, organism-based; design: dose 30 mg/kg; how it was run: as §2
[20] = test system: Mus musculus; experiment: Anticonvulsant activity against subcutaneous pentylenetetrazole-induced seizures in ip dosed Swiss albino mouse assessed as minimum effective dose after 0.5 hrs; format: functional; conditions: read-out: MED; how it was run: as §4
[21] = test system: Rattus norvegicus; experiment: Neurotoxicity in Wistar rat at 30 mg/kg, po after 4 hrs; format: toxicity, organism-based; design: dose 30 mg/kg, route oral; conditions: in vivo; how it was run: as §5
[22] = test system: Mus musculus; experiment: Neurotoxicity in Swiss albino mouse at 300 mg/kg, ip after 0.5 hrs; format: toxicity, organism-based; design: dose 300 mg/kg, route intraperitoneal; conditions: in vivo; how it was run: as §3
[23] = test system: Mus musculus; experiment: Neurotoxicity in Swiss albino mouse at 300 mg/kg, ip after 4 hrs; format: toxicity, organism-based; design: dose 300 mg/kg, route intraperitoneal; conditions: in vivo; how it was run: as §3
[24] = test system: Rattus norvegicus; experiment: Anticonvulsant activity against subcutaneous strychnine-induced seizures in Wistar rat at 300 mg/kg, ip after 0.5 hrs; format: functional, organism-based; design: dose 300 mg/kg; how it was run: as §1
[25] = test system: Mus musculus; experiment: Anticonvulsant activity against subcutaneous pentylenetetrazole-induced seizures in ip dosed Swiss albino mouse assessed as minimum effective dose after 4 hrs; format: functional; conditions: read-out: MED; how it was run: as §4
[26] = test system: Rattus norvegicus; experiment: Increase in GABA level in Wistar rat medulla oblangata assessed per mg of tissue at 30 mg/kg, ip after 2 hrs; format: functional, Medulla oblongata; conditions: route intraperitoneal
How it was run: (§8)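 Rats dosed ip, killed by decapitation 2 h after dosing. Midbrain, medulla oblongata and cerebellum were each placed separately in ice-cold 80% ethanol and processed for GABA by a previously reported method. GABA was expressed per 100 mg tissue. Values are the mean ± SEM of six rats, compared with an untreated control group.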

[27] = test system: Rattus norvegicus; experiment: Increase in GABA level in Wistar rat midbrain assessed per mg of tissue at 30 mg/kg, ip after 2 hrs; format: functional; conditions: route intraperitoneal
[28] = test system: Rattus norvegicus; experiment: Increase in GABA level in Wistar rat cerebellum assessed per mg of tissue at 30 mg/kg, ip after 2 hrs; format: functional; conditions: route intraperitoneal; how it was run: as §8

Row | Compound | minimal effective dose [1] [mg/kg] | Activity [2] | MED [4] | Activity [5] | Activity [6] | minimal effective dose [7] [mg/kg] | Activity [8] [µg] | Activity [9] [µg] | Activity [11] | Activity [13] [µg] | Activity [14] | Activity [15] | Activity [16] | minimal effective dose [17] [mg/kg] | Activity [19] | Activity [21] | Activity [22] | Activity [23] | MED [24] | minimal effective dose [25] [mg/kg] | other results
1 | O=C(N/N=C\c1ccc(O)cc1)Nc1nnc(COc2ccc3ccccc3c2)o1 | 300 | inactive | inactive | inactive | Non-toxic | 100 | 53.77 | 28.53 | Non-toxic | 35.48 | Non-toxic | Non-toxic | inactive | 300 |  |  |  |  |  |  | Activity [3]: 100 mg/kg; Activity [10]: 100 mg/kg; MED [12]: inactive; minimal effective dose [18]: 100 mg/kg
2 | O=C(N/N=C(/c1ccccc1)c1ccc([N+](=O)[O-])cc1)Nc1nnc(COc2ccc3ccccc3c2)o1 | 300 | inactive |  | inactive | Non-toxic | 100 | 67.72 | 29.75 | Non-toxic | 46.62 | Non-toxic | Non-toxic | inactive | 300 | inactive | Non-toxic | Non-toxic | Non-toxic | inactive | 300 | minimal effective dose [20]: 100 mg/kg
3 | O=C(N/N=C(/c1ccccc1)c1ccc(O)cc1)Nc1nnc(COc2ccc3ccccc3c2)o1 | 300 |  | inactive | inactive | Non-toxic | 100 | 62.25 | 31.41 | Non-toxic | 37.74 | Non-toxic | Non-toxic | inactive | 300 | inactive |  | Non-toxic | Non-toxic | inactive | 300 | 
4 | C/C(=N/NC(=O)Nc1nnc(COc2ccc3ccccc3c2)o1)c1ccc([N+](=O)[O-])cc1 | 300 | inactive | inactive | inactive | Non-toxic | 100 | 45.5 | 27.56 | Non-toxic | 40.42 |  | Non-toxic |  | 300 | inactive | Non-toxic | Non-toxic | Non-toxic | inactive | 300 | 
5 | CN1C(=O)CC(=O)N(c2ccccc2)c2cc(Cl)ccc21 [CLOBAZAM] |  |  |  |  |  |  |  |  |  |  |  |  |  |  |  |  |  |  |  |  | Activity [26]: 47.53 µg; Activity [27]: 69.51 µg; Activity [28]: 35.44 µg
